ChEMBL document CHEMBL2390937, “Evaluation of selective inhibitors of 11β-HSD1 for the treatment of hypertension” (Bioorg Med Chem Lett, 2013)
Active and inactive are the calls of the source. The rule behind the calls is not given here.

How the values were obtained:
Rattus norvegicus [1] = assay: Antihypertensive activity in spontaneously hypertensive rat model assessed as reduction in heart rate at 10 mg/kg for 7 days; format: functional, organism-based; set-up: dose 10 mg/kg
Method in brief: (§1)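 Spontaneously hypertensive rats implanted with telemetry abdominal aorta catheters and dosed daily at 10 mg/kg over 7 days. Heart rate and systolic and diastolic BP were recorded, with change from baseline compared against vehicle-treated animals.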

[2] = Ratio of drug level in brain to plasma of spontaneously hypertensive rat at 10 mg/kg; format: ADME, organism-based; set-up: dose 10 mg/kg; conditions: read-out: BPR
Method in brief: (§2)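 Rats received 10 mg/kg and were sacrificed at peak (about 4 h) or trough (about 24 h) post dose. Total and free drug were measured in plasma, isolated brain and CSF, and the brain/plasma ratio was derived from these.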

[3] = Drug level in spontaneously hypertensive rat CSF at 10 mg/kg measured after 24 hrs; format: ADME, organism-based, Cerebrospinal fluid; set-up: dose 10 mg/kg; conditions: read-out: Drug uptake; method in brief: as §2
[4] = Total drug level in spontaneously hypertensive rat brain at 10 mg/kg measured after 24 hrs; format: ADME, organism-based; set-up: dose 10 mg/kg; conditions: read-out: Drug uptake; method in brief: as §2
Brain [5] = assay: Free drug level in spontaneously hypertensive rat brain at 10 mg/kg measured after 24 hrs; format: ADME, organism-based; set-up: dose 10 mg/kg; conditions: in vivo; method in brief: as §2
[6] = Drug level in spontaneously hypertensive rat CSF at 10 mg/kg measured after 4 hrs; format: ADME, organism-based, Cerebrospinal fluid; set-up: dose 10 mg/kg; conditions: read-out: Drug uptake; method in brief: as §2
Plasma [7] = assay: Free plasma concentration in spontaneously hypertensive rat at 10 mg/kg measured after 24 hrs; format: ADME, organism-based; set-up: dose 10 mg/kg; conditions: in vivo; method in brief: as §2
[8] = Total drug level in spontaneously hypertensive rat brain at 10 mg/kg measured after 4 hrs; format: ADME, organism-based; set-up: dose 10 mg/kg; conditions: read-out: Drug uptake; method in brief: as §2
Brain [9] = assay: Free drug level in spontaneously hypertensive rat brain at 10 mg/kg measured after 4 hrs; format: ADME, organism-based; set-up: dose 10 mg/kg; conditions: in vivo; method in brief: as §2
Plasma [10] = assay: Free plasma concentration in spontaneously hypertensive rat at 10 mg/kg measured after 4 hrs; format: ADME, organism-based; set-up: dose 10 mg/kg; conditions: in vivo; method in brief: as §2
[11] = Plasma concentration in spontaneously hypertensive rat model at 10 mg/kg measured after 24 hrs; format: ADME, organism-based; set-up: dose 10 mg/kg; method in brief: as §2
[12] = Plasma concentration in spontaneously hypertensive rat model at 10 mg/kg measured after 4 hrs; format: ADME, organism-based; set-up: dose 10 mg/kg; method in brief: as §2
Rattus norvegicus [13] = assay: Antihypertensive activity in spontaneously hypertensive rat model assessed as reduction in diastolic BP at 10 mg/kg for 7 days; format: functional, organism-based; set-up: dose 10 mg/kg; method in brief: as §1
Rattus norvegicus [14] = assay: Antihypertensive activity in spontaneously hypertensive rat model assessed as reduction in systolic BP at 10 mg/kg for 7 days; format: functional; method in brief: as §1
[15] = target: 11-beta-HSD1 (Rattus norvegicus); assay: Binding affinity to rat liver microsomal 11beta-HSD1 by radiometric competition assay
Homo sapiens [16] = species on record: Homo sapiens; assay: Antihypertensive activity in hypertensive patients assessed as placebo-corrected systolic BP at 7 mg/day
Homo sapiens [17] = species on record: Homo sapiens; assay: Antihypertensive activity in hypertensive patients assessed as placebo-corrected diastolic BP at 7 mg/day
[18] = target: 11-beta-hydroxysteroid dehydrogenase 1 (Rattus norvegicus, UniProt P16232); assay: Inhibition of rat 11beta-HSD1
Homo sapiens [19] = species on record: Homo sapiens; assay: Antihypertensive activity in hypertensive patients assessed as placebo-corrected systolic BP at 6 mg/day
Homo sapiens [20] = species on record: Homo sapiens; assay: Antihypertensive activity in hypertensive patients assessed as placebo-corrected diastolic BP at 6 mg/day
Mus musculus [21] = assay: Antihypertensive activity in telemeterized wild type mouse assessed as reduction in systolic BP at 30 mg/kg/day for 11 days; format: functional
Method in brief: (§3)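 Telemeterized 11β-HSD1 knockout mice and wild-type controls (not littermates) were dosed at 30 mg/kg/day. Systolic BP change was compared with vehicle-treated mice of each genotype, and plasma exposure was also measured.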

Mus musculus [22] = assay: Antihypertensive activity in telemeterized 11beta-HSD1 KO mouse assessed as reduction in systolic BP at 30 mg/kg/day for 11 days; format: functional; method in brief: as §3
[23] = target: 11-beta-HSD2 (Homo sapiens); assay: Inhibition of human microsomal 11beta-HSD2 assessed as inhibition of […] by cell-based assay

Sequence of 11-beta-hydroxysteroid dehydrogenase 1 (P16232 whole entry): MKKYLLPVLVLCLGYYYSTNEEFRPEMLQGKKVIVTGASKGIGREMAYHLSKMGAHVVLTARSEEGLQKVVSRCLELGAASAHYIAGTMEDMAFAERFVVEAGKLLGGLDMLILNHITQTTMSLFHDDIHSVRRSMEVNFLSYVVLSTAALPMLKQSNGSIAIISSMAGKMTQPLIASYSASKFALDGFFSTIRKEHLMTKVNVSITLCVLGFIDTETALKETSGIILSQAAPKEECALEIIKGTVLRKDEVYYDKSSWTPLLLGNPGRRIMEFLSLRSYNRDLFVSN

SMILES | Activity (Rattus norvegicus [1]) | Kp [2] | concentration at 24 h [3] [µM] | concentration at 24 h [4] [µM] | Drug uptake(free) (Brain [5]) [µM] | concentration at 4 h [6] [µM] | Cp(f) (Plasma [7]) [µM] | concentration at 4 h [8] [µM] | Drug uptake(free) (Brain [9]) [µM] | Cp(f) (Plasma [10]) [µM] | concentration at 24 h [11] [µM] | concentration at 4 h [12] [µM] | Activity (Rattus norvegicus [13]) | Activity (Rattus norvegicus [14]) [mmHg] | IC50 [18] [nM] | Ki [18] [nM] | other results
Cn1c(-c2ccccc2C(F)(F)F)nnc1C12CCC(c3nc(-c4ccc(F)cc4)no3)(CC1)CC2 | Active | > 1 | 0.2 | 39.1 | 0.06 | 0.2 | 0.05 | 44.4 | 0.08 | 0.07 | 12.1 | 13.9 | Active | >15 |  |  | 
[3H]c1cc(-c2nnc(C34CCC(c5noc(C(C)(F)F)n5)(CC3)CC4)n2C)c(C(F)(F)F)cc1[3H] |  |  |  |  |  |  |  |  |  |  |  |  |  |  |  |  | Kd [15]: 11 nM
CCS(=O)(=O)CCCC12CCC(c3nnc(-c4ccccc4C(F)(F)F)n3C)(CC1)CC2 [MK-0736] |  |  |  |  |  |  |  |  |  |  |  |  |  |  |  |  | Activity (Homo sapiens [16]): -7.7 mmHg; Activity (Homo sapiens [17]): -4.4 mmHg
CCS(=O)(=O)CCC12CCC(c3nnc(-c4ccccc4C(F)(F)F)n3C)(CC1)CC2 | Active | < 1 | 0.7 | 0.7 | 0.2 | 5.1 | 1.9 | 5 | 0.5 | 9.5 | 6 | 24.2 | Active | 3 | 6 | 3.9 | 
F[C@H]1C[C@](c2ccc(Cl)cc2)(c2nnc(C3CC3)n2C2CC2)C1 |  |  |  |  |  |  |  |  |  |  |  |  |  |  |  |  | Activity (Homo sapiens [19]): -7.9 mmHg; Activity (Homo sapiens [20]): -5.4 mmHg
CCS(=O)(=O)CC12CCC(c3nnc(-c4ccccc4C(F)(F)F)n3C)(CC1)CC2 | Active | < 1 | 0.7 | 0.8 | 0.2 | 2.1 | 2.1 | 3.1 | 1.3 | 8 | 10.2 | 27.7 | Active | 3 | 9.1 | 13.1 | 
Cn1c(-c2ccccc2C(F)(F)F)nnc1C12CCC(c3noc(C(C)(F)F)n3)(CC1)CC2 | Active | > 1 | 3.4 | 55.4 | 2.4 | 4.4 | 2.4 | 60.5 | 3 | 2.5 | 25.4 | 25 | Active | >15 | 4.5 | 7 | Activity (Mus musculus [21]): -8 mmHg; Activity (Mus musculus [22]): -5.8 mmHg; Bmax ([15]; tested as the 3H-labelled form): 55500 fmol/mg; IC50 [23]: 3100 nM
